# Source: ChEMBL document CHEMBL1154945, “Decahydroisoquinoline derivatives as novel non-peptidic, potent and subtype-selective somatostatin sst(3) receptor antagonists” (Bioorg Med Chem Lett, 2010)
# How the values were obtained:
# [1] = Ratio of drug level in brain to plasma in mouse at 3 mg/kg, po after 1 hr by LC-MS based method; type: ADME, organism-based; parameters: dose 3 mg/kg, route oral; details: brain and plasma
# Outline: (§1)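 Mice and rats dosed orally at 3 mg/kg with unlabelled drug; plasma and brain sampled 1 h after dosing and analysed by LC–MS (LOQ 0.4 ng/ml plasma, 2 ng/g brain); brain/plasma ratio calculated.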
# Homo sapiens [2] = species: Homo sapiens; test: Selectivity for human SST3 over human SST1
# Homo sapiens [3] = species: Homo sapiens; test: Selectivity for human SST3 over human SST5
# D(2) dopamine receptor = D(2) dopamine receptor (Homo sapiens, UniProt P14416); test: Binding affinity to dopamine D2 receptor
# Homo sapiens [4] = species: Homo sapiens; test: Selectivity for human SST3 over human SST4
# Cytochrome P450 2D6 = Cytochrome P450 2D6 (Homo sapiens, UniProt P10635); test: Inhibition of CYP2D6; type: ADME
# Outline: (§2)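 Inhibition of the five principal human cytochrome P450 isoenzymes screened by a microplate-based, direct fluorometric assay.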
# V79 = test: Genotoxicity against chinese hamster V79 cells by micronucleus test; type: toxicity, cell-based, Cricetulus griseus
# [5] = molecular target: Somatostatin receptor type 1 (Homo sapiens, UniProt P30872); test: Binding affinity to human SST1 receptor
# [6] = molecular target: T1, Somatostatin receptor type 3 (Homo sapiens, UniProt P32745); test: Binding affinity to human SST3 receptor
# [7] = Oral bioavailability in rat at 3 mg/kg; type: ADME, organism-based; details: in vivo
# Outline: (§3)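 Unlabelled drug given orally (3 mg/kg) and intravenously (1 mg/kg) to mice and rats; plasma quantified by LC–MS (LOQ 0.4 ng/ml); absolute bioavailability estimated from the two routes.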
# [8] = Oral bioavailability in mouse at 3 mg/kg; type: ADME, organism-based; details: in vivo; outline: as §3
# [9] = molecular target: T2, Alpha-1A adrenergic receptor (Homo sapiens, UniProt P35348); test: Binding affinity to Alpha-1A adrenergic receptor
# T2 sequence (P35348 whole entry): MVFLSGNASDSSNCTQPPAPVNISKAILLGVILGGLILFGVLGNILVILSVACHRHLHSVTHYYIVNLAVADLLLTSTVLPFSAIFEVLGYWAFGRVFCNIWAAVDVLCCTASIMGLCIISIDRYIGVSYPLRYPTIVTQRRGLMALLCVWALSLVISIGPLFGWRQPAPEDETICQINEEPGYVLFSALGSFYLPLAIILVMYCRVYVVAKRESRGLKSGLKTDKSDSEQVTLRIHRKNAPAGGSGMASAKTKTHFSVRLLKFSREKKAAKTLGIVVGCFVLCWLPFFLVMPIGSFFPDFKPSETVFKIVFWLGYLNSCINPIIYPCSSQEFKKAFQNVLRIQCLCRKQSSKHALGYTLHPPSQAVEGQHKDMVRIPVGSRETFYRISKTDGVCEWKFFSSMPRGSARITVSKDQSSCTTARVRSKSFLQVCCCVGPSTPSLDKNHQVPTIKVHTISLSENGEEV
# [10] = molecular target: T1, Somatostatin receptor type 3; test: Antagonist activity at human recombinant SST3 receptor expressed in CHO cells assessed as inhibition of SRIF14-induced cAMP accumulation; type: functional, cell-based
# Outline: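 cAMP-based functional assay with human recombinant sst3 receptors expressed in CHO cells; test agent's antagonism of SRIF-14 response measured, pKB derived; n = 6.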
# [11] = Apparent terminal half life in mouse plasma at 1 mg/kg, iv; type: ADME, organism-based; parameters: dose 1 mg/kg, route intravenous
# Outline: (§4)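 Unlabelled drug dosed intravenously at 1 mg/kg to mice and rats; plasma analysed by LC–MS (LOQ 0.4 ng/ml); apparent terminal half-life computed from plasma levels.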
# [12] = molecular target: Somatostatin receptor type 2 (Rattus norvegicus, UniProt P30680); test: Displacement of [125I]SRIF-14 from rat cortex membrane SST2 receptor
# [13] = molecular target: Somatostatin receptor type 1 (Rattus norvegicus, UniProt P28646); test: Displacement of [125I]SRIF-14 from rat cortex membrane SST1 receptor
# [14] = molecular target: Somatostatin receptor type 3 (Mus musculus, UniProt P30935); test: Displacement of [125I]SRIF-28 from mouse recombinant SST3 receptor
# Outline: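 Radioligand binding on recombinant mouse sst3 receptors with 125I-SRIF28 as tracer; pKD reported, n = 3.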
# [15] = molecular target: T3, 5-hydroxytryptamine receptor 2C (Homo sapiens, UniProt P28335); test: Binding affinity to 5HT2C receptor
# T3 sequence (P28335 whole entry): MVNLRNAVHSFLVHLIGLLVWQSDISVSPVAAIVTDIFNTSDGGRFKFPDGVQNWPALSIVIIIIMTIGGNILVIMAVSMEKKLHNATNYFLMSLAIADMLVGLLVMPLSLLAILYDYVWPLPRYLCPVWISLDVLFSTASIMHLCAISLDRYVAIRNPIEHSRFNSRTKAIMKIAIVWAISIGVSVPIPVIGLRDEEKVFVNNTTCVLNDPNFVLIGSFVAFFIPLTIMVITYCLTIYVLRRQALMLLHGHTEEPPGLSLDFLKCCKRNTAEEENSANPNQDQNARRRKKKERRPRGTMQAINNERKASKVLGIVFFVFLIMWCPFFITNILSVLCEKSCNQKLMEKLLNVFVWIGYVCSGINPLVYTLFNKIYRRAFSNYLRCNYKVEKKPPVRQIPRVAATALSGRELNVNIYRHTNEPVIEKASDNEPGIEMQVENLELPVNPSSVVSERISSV
# [16] = Ratio of drug level in brain to plasma in rat at 3 mg/kg, po after 1 hr by LC-MS based method; type: ADME, organism-based; parameters: dose 3 mg/kg, route oral; details: brain and plasma; outline: as §1
# [17] = Inhibition of CYP450; type: ADME; outline: as §2
# Homo sapiens [18] = species: Homo sapiens; test: Selectivity for human SST3 over human SST2
# [19] = Apparent terminal half life in rat plasma at 1 mg/kg, iv; type: ADME, organism-based; parameters: dose 1 mg/kg, route intravenous; outline: as §4
# [20] = molecular target: Somatostatin receptor type 4 (Homo sapiens, UniProt P31391); test: Binding affinity to human SST4 receptor
# [21] = molecular target: Somatostatin receptor type 2 (Homo sapiens, UniProt P30874); test: Binding affinity to human SST2 receptor
# [22] = molecular target: Somatostatin receptor type 5 (Homo sapiens, UniProt P35346); test: Binding affinity to human SST5 receptor
# Chain of Somatostatin receptor type 5 (P35346 whole entry): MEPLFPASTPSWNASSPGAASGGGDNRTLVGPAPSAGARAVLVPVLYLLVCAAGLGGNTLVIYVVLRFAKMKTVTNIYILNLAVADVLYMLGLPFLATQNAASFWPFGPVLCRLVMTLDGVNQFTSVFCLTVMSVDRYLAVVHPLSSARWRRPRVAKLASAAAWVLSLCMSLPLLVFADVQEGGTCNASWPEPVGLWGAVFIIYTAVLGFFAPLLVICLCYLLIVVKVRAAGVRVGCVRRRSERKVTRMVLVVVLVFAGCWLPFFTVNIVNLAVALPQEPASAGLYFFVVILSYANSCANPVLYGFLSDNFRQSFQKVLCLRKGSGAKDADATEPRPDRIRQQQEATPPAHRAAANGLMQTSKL
# T1 sequence (P32745 whole entry): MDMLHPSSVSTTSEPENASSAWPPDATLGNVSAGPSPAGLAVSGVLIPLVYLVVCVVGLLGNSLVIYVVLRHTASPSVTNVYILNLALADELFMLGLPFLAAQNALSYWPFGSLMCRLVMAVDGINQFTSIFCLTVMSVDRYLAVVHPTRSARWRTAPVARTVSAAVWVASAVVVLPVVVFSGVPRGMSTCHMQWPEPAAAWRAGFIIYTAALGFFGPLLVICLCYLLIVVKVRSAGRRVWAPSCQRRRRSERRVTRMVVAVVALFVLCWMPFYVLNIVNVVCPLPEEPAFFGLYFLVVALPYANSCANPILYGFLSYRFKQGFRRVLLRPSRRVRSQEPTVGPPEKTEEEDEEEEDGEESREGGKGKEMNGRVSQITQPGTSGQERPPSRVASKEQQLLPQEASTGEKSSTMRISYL
# Chain of D(2) dopamine receptor (P14416 whole entry): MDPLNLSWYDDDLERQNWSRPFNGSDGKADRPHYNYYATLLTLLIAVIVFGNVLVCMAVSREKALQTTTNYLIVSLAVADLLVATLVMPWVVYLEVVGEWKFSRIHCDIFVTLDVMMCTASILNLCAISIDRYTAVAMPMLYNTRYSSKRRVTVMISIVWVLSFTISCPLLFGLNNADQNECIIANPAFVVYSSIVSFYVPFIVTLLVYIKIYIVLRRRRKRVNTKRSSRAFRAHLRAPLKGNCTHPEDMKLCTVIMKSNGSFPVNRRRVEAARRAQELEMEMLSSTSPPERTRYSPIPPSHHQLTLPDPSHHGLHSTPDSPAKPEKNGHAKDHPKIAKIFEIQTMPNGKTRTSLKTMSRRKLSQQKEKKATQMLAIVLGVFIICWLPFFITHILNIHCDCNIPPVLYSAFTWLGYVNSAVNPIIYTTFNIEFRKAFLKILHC
# Chain of Somatostatin receptor type 4 (P31391 whole entry): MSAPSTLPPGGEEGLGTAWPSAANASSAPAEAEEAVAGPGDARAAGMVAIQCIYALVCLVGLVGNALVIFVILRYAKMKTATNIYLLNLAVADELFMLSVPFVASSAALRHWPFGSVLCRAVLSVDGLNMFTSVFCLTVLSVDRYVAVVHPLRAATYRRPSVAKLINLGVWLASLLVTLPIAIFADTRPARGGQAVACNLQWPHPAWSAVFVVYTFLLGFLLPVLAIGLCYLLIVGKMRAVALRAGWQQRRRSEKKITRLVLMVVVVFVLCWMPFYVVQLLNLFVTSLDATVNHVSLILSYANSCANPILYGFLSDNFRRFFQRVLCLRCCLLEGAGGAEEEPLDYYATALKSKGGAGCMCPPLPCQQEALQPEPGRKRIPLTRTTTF
# Chain of Somatostatin receptor type 2 (Rattus norvegicus, UniProt P30680) (P30680 whole entry): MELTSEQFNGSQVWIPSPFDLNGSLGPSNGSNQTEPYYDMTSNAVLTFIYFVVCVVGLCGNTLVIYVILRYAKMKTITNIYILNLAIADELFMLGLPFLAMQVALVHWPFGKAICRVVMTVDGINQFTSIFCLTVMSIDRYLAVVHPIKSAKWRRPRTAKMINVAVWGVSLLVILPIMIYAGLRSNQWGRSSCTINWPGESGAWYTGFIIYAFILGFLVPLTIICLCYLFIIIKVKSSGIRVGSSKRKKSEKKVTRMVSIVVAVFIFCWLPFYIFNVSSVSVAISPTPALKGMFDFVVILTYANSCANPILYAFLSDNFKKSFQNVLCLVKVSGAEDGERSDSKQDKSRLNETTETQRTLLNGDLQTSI
# Chain of Somatostatin receptor type 3 (Mus musculus, UniProt P30935) (P30935 whole entry): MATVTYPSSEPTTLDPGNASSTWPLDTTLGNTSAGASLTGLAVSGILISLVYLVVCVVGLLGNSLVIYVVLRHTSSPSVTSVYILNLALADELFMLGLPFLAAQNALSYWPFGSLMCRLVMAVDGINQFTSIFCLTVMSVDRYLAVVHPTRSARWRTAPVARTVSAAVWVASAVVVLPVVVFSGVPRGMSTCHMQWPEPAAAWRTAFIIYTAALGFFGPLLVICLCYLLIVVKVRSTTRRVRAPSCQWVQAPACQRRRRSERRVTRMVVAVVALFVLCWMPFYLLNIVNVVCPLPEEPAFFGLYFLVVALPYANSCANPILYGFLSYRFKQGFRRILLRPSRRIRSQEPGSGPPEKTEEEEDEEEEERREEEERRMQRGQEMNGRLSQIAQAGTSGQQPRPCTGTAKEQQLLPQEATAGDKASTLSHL
# Chain of Somatostatin receptor type 2 (Homo sapiens, UniProt P30874) (P30874 whole entry): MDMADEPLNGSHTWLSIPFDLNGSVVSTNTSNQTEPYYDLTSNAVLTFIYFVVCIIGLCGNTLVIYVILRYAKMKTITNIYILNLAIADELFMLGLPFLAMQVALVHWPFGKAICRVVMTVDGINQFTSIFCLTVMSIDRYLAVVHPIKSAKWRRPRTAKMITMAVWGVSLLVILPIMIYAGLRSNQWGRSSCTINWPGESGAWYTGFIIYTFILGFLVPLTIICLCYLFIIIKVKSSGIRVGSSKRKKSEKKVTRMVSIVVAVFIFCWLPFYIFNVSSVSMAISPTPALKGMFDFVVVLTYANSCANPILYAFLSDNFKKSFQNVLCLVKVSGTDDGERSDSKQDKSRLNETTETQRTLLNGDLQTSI
# Chain of Somatostatin receptor type 1 (Rattus norvegicus, UniProt P28646) (P28646 whole entry): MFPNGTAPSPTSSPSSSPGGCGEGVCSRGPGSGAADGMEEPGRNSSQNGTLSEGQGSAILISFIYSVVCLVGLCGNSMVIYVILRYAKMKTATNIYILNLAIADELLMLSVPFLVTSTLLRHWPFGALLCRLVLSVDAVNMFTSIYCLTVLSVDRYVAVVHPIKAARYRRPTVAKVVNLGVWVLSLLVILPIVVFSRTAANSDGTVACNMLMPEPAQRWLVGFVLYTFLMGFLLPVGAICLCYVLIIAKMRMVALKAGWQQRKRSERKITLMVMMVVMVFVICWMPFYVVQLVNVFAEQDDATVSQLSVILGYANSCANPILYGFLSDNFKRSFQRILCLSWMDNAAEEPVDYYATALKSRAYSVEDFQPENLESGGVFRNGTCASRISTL
# Chain of Somatostatin receptor type 1 (Homo sapiens, UniProt P30872) (P30872 whole entry): as the sequence (P28646 whole entry) above, with P8S, T11S, S16P, G20S, V25G, C26G, S32A, S45A, A385T, S389T counted along it
# Chain of Cytochrome P450 2D6 (P10635 whole entry): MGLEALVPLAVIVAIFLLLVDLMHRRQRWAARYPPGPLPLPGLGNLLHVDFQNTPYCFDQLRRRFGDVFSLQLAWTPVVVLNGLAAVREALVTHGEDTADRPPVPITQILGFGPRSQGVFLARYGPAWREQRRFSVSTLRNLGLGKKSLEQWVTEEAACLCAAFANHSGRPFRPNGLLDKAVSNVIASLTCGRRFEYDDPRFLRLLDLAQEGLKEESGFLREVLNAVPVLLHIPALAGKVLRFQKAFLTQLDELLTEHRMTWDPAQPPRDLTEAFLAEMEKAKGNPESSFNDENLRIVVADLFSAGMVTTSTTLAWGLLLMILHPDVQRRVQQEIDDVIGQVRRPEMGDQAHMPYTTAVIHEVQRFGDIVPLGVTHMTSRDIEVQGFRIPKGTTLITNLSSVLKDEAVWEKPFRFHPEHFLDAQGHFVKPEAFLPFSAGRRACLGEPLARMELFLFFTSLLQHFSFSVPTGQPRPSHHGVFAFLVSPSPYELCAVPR
smiles,measurement,setting,value
COc1ccc(C[C@H](C)CN2C[C@@H]3CCCC[C@@H]3[C@H](C(=O)N3CCN(c4ccc(F)c(F)c4)CC3)C2)cn1.O=C(O)/C=C/C(=O)O,Kp at 1 h,[1],2.4
same,Ratio,Homo sapiens [2],> 100
same,Ratio,Homo sapiens [3],> 150
same,Kd,D(2) dopamine receptor,741 nM
same,Ratio,Homo sapiens [4],21
same,IC50,Cytochrome P450 2D6,6500 nM
same,Activity,V79,Non-toxic
same,Kd,[5],2040 nM
same,Kd,[6],7.08 nM
same,bioavailability,[7],21%
same,bioavailability,[8],15%
same,Kd,[9],692 nM
same,pKb,[10],7.88
same,half-life,[11],1.5 h
same,Kd,[12],115 nM
same,Kd,[13],589 nM
same,Kd,[14],4.9 nM
same,Kd,[15],427 nM
same,Kp at 1 h,[16],0.4
same,IC50,[17],> 10000 nM
same,Ratio,Homo sapiens [18],> 150
same,half-life,[19],5.6 h
same,Kd,[20],148 nM
same,Kd,[21],4570 nM
same,Kd,[22],1120 nM
